In assay [1] the test system is HepG2. The experiment in a line: Antiproliferative activity against human HepG2 cells after 72 hrs by MTT assay. It is filed as functional, cell-based. Particulars: HepG2, 72 h. Put shortly:
(§1)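 MTT assay. Log-phase cells were seeded at 3×10^3 cells/well and left overnight, then exposed to serial dilutions of compound (DMSO solutions) for 72 h in RPMI 1640 with 10% heat-inactivated FBS at 37 °C, 5% CO2. MTT (5 mg/mL, 20 µL) was added for 4 h at 37 °C and the formazan dissolved in DMSO. A490 was read. % inhibition = (1 − sample OD/control OD)×100; IC50 is the 50% growth-inhibition concentration. Triplicates, n = 3 independent experiments.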
Background: Tetrazolium assays rely on reduction of a dye to a coloured formazan, in cell work by metabolically active cells.

In assay [2] the test system is HT-29. The assay is described as follows: Antiproliferative activity against human HT-29 cells after 72 hrs by MTT assay. Conditions: HT-29, 72 h. It is filed as functional, cell-based. Put shortly: as §1
Assay [3] has as its system MDCK. The assay is described as follows: Antiproliferative activity against MDCK cells after 72 hrs by MTT assay. Conditions: Canis lupus familiaris. It is filed as cell-based. Put shortly: as §1
Assay [4] relates to A549. The assay is described as follows: Antiproliferative activity against human A549 cells after 72 hrs by MTT assay. It is filed as functional, cell-based. Particulars: A549, 72 h. Summed up:
as §1

Assay [5] deals with HeLa. The experiment in a line: Antiproliferative activity against human HeLa cells after 72 hrs by MTT assay. It is filed as functional, cell-based. Put shortly:
as §1

For assay [6], the system named is BGC-823. The assay is described as follows: Antiproliferative activity against human BGC823 cells after 72 hrs by MTT assay. Conditions: BGC-823, 72 h. It is filed as functional, cell-based. Summed up: as §1

The record followed here is ChEMBL document CHEMBL4049390, “Combination of amino acid/dipeptide with ligustrazine-betulinic acid as antitumor agents” (Eur J Med Chem, 2017).

As usually defined, the IC50 is the concentration that gives 50% inhibition. The low end stands for greater potency in that assay, the high end for weaker potency in that assay. Turning to `C=C(C)[C@@H]1CC[C@]2(C(=O)OCc3nc(C)c(C)nc3C)CC[C@]3(C)[C@H](CC[C@@H]4[C@@]5(C)CC[C@H](OC(=O)[C@@H](N)Cc6c[nH]c7ccccc67)C(C)(C)[C@@H]5CC[C@]43C)[C@@H]12`, the IC50 was above 40 µM in assay [1]; 7.41 µM in assay [2]; above 40 µM in assay [3]; above 20 µM in assay [4]; above 20 µM in assay [5]; above 20 µM in assay [6].
For the molecule `C=C(C)[C@@H]1CC[C@]2(C(=O)OCc3nc(C)c(C)nc3C)CC[C@]3(C)[C@H](CC[C@@H]4[C@@]5(C)CC[C@H](OC(=O)[C@H](C)N)C(C)(C)[C@@H]5CC[C@]43C)[C@@H]12`, the IC50 in assay [1] is above 20 µM; in assay [2] it was 7.74 µM; in assay [3], above 40 µM; in assay [4], 6.33 µM; in assay [5], 6.62 µM; in assay [6], 6.16 µM.
`C=C(C)[C@@H]1CC[C@]2(C(=O)OCc3nc(C)c(C)nc3C)CC[C@]3(C)[C@H](CC[C@@H]4[C@@]5(C)CC[C@H](O)C(C)(C)[C@@H]5CC[C@]43C)[C@@H]12`: the IC50 in assay [1] was determined as 5.7 µM; in assay [2], 7.41 µM; in assay [3] it was 18.2 µM; in assay [4], 3.56 µM; in assay [5] it was 8 µM; in assay [6], 6.87 µM.
For the molecule `C=C(C)[C@@H]1CC[C@]2(C(=O)OCc3nc(C)c(C)nc3C)CC[C@]3(C)[C@H](CC[C@@H]4[C@@]5(C)CC[C@H](OC(=O)CNC)C(C)(C)[C@@H]5CC[C@]43C)[C@@H]12`, the IC50 was 4.5 µM in assay [1]; 1.1 µM in assay [2]; 9.08 µM in assay [3]; 3.05 µM in assay [4]; 3.96 µM in assay [5]; 3.97 µM in assay [6].
In the case of `C=C(C)[C@@H]1CC[C@]2(C(=O)OCc3nc(C)c(C)nc3C)CC[C@]3(C)[C@H](CC[C@@H]4[C@@]5(C)CC[C@H](OC(=O)[C@@H]6CCCN6)C(C)(C)[C@@H]5CC[C@]43C)[C@@H]12`, the IC50 in assay [1] is 4.54 µM; in assay [2] it was 2.73 µM; in assay [3], 10.2 µM; in assay [4], 3.36 µM; in assay [5], 6.33 µM; in assay [6], 3.47 µM.
As to `C=C(C)[C@@H]1CC[C@]2(C(=O)OCc3nc(C)c(C)nc3C)CC[C@]3(C)[C@H](CC[C@@H]4[C@@]5(C)CC[C@H](OC(=O)[C@@H](N)[C@@H](C)O)C(C)(C)[C@@H]5CC[C@]43C)[C@@H]12`, the IC50 in assay [1] was 3.64 µM; in assay [2] it was 6.66 µM; in assay [3], above 40 µM; in assay [4], 4.18 µM; in assay [5], 8.39 µM; in assay [6] it was 7.05 µM.
Consider `C=C(C)[C@@H]1CC[C@]2(C(=O)OCc3nc(C)c(C)nc3C)CC[C@]3(C)[C@H](CC[C@@H]4[C@@]5(C)CC[C@H](OC(=O)CNC(=O)CNC)C(C)(C)[C@@H]5CC[C@]43C)[C@@H]12`, for which the IC50 was 5.27 µM in assay [1]; 3.37 µM in assay [2]; 20.6 µM in assay [3]; 3.02 µM in assay [4]; 7.38 µM in assay [5]; 2.07 µM in assay [6].
Take `C=C(C)[C@@H]1CC[C@]2(C(=O)OCc3nc(C)c(C)nc3C)CC[C@]3(C)[C@H](CC[C@@H]4[C@@]5(C)CC[C@H](OC(=O)[C@@H](N)Cc6ccccc6)C(C)(C)[C@@H]5CC[C@]43C)[C@@H]12`: the IC50 was above 40 µM in assay [1]; above 20 µM in assay [2]; above 40 µM in assay [3]; above 40 µM in assay [4]; above 40 µM in assay [5]; above 20 µM in assay [6].
On to `C=C(C)[C@@H]1CC[C@]2(C(=O)OCc3nc(C)c(C)nc3C)CC[C@]3(C)[C@H](CC[C@@H]4[C@@]5(C)CC[C@H](OC(=O)[C@@H](N)C(C)C)C(C)(C)[C@@H]5CC[C@]43C)[C@@H]12`, for which the IC50 in assay [1] was 5.91 µM; in assay [2], above 20 µM; in assay [3], above 40 µM; in assay [4] it was 6.9 µM; in assay [5], 8.63 µM; in assay [6] it was 7.14 µM.
As for `C=C(C)[C@@H]1CC[C@]2(C(=O)OCc3nc(C)c(C)nc3C)CC[C@]3(C)[C@H](CC[C@@H]4[C@@]5(C)CC[C@H](OC(=O)CN(C)C(=O)CN)C(C)(C)[C@@H]5CC[C@]43C)[C@@H]12`, the IC50 in assay [1] came to 4.94 µM; in assay [2], 3.31 µM; in assay [3] it was 8.08 µM; in assay [4] it was 2.96 µM; in assay [5], 2.62 µM; in assay [6] it was 3.43 µM.
On to `C=C(C)[C@@H]1CC[C@]2(C(=O)OCc3nc(C)c(C)nc3C)CC[C@]3(C)[C@H](CC[C@@H]4[C@@]5(C)CC[C@H](OC(=O)[C@@H]6CCC(=O)N6)C(C)(C)[C@@H]5CC[C@]43C)[C@@H]12`, for which the IC50 in assay [1] was determined as 5.86 µM; in assay [2], 3.78 µM; in assay [3], 9.24 µM; in assay [4], 4.11 µM; in assay [5] it was 6.59 µM; in assay [6], 4.7 µM.
As to `C=C(C)[C@@H]1CC[C@]2(C(=O)OCc3nc(C)c(C)nc3C)CC[C@]3(C)[C@H](CC[C@@H]4[C@@]5(C)CC[C@H](OC(=O)CNC(=O)[C@H](C)N)C(C)(C)[C@@H]5CC[C@]43C)[C@@H]12`, the IC50 amounted to 2.27 µM in assay [1]; 3.67 µM in assay [2]; 16.2 µM in assay [3]; 3.25 µM in assay [4]; 3.19 µM in assay [5]; 4.99 µM in assay [6].
As to `C=C(C)[C@@H]1CC[C@]2(C(=O)OCc3nc(C)c(C)nc3C)CC[C@]3(C)[C@H](CC[C@@H]4[C@@]5(C)CC[C@H](OC(=O)CN(C)C(=O)CNC)C(C)(C)[C@@H]5CC[C@]43C)[C@@H]12`, the IC50 came to 3.94 µM in assay [1]; 8.32 µM in assay [2]; 10.9 µM in assay [3]; 4.83 µM in assay [4]; 5.08 µM in assay [5]; 4.1 µM in assay [6].
On to `C=C(C)[C@@H]1CC[C@]2(C(=O)OCc3nc(C)c(C)nc3C)CC[C@]3(C)[C@H](CC[C@@H]4[C@@]5(C)CC[C@H](OC(=O)[C@@H](N)CO)C(C)(C)[C@@H]5CC[C@]43C)[C@@H]12`, for which the IC50 in assay [1] was 4.03 µM; in assay [2] it was 4.35 µM; in assay [3] it was 8.56 µM; in assay [4] it was 4.39 µM; in assay [5] it was 2.74 µM; in assay [6], 6.21 µM.
As to `C=C(C)[C@@H]1CC[C@]2(C(=O)OCc3nc(C)c(C)nc3C)CC[C@]3(C)[C@H](CC[C@@H]4[C@@]5(C)CC[C@H](OC(=O)CN(C)C(=O)[C@H](C)N)C(C)(C)[C@@H]5CC[C@]43C)[C@@H]12`, the IC50 in assay [1] amounted to 4.27 µM; in assay [2], 3.86 µM; in assay [3] it was 14.6 µM; in assay [4], 5.18 µM; in assay [5], 4.55 µM; in assay [6], 4.38 µM.
Take `C=C(C)[C@@H]1CC[C@]2(C(=O)OCc3nc(C)c(C)nc3C)CC[C@]3(C)[C@H](CC[C@@H]4[C@@]5(C)CC[C@H](OC(=O)[C@@H](N)[C@@H](C)CC)C(C)(C)[C@@H]5CC[C@]43C)[C@@H]12`: the IC50 in assay [1] is 12.7 µM; in assay [2], 15.9 µM; in assay [3], above 40 µM; in assay [4] it was 14.5 µM; in assay [5], above 20 µM; in assay [6] it was above 20 µM.
For the molecule `C=C(C)[C@@H]1CC[C@]2(C(=O)OCc3nc(C)c(C)nc3C)CC[C@]3(C)[C@H](CC[C@@H]4[C@@]5(C)CC[C@H](OC(=O)[C@H](C)NC(=O)[C@H](C)N)C(C)(C)[C@@H]5CC[C@]43C)[C@@H]12`, the IC50 in assay [1] stood at 1.93 µM; in assay [2], 4.18 µM; in assay [3] it was 10.2 µM; in assay [4] it was 2.54 µM; in assay [5] it was 4.49 µM; in assay [6] it was 2.51 µM.
Turning to `C=C(C)[C@@H]1CC[C@]2(C(=O)OCc3nc(C)c(C)nc3C)CC[C@]3(C)[C@H](CC[C@@H]4[C@@]5(C)CC[C@H](OC(=O)[C@H](N)CC(=O)O)C(C)(C)[C@@H]5CC[C@]43C)[C@@H]12`, the IC50 in assay [1] was above 20 µM; in assay [2] it was above 20 µM; in assay [3] it was above 40 µM; in assay [4], above 20 µM; in assay [5] it was above 20 µM; in assay [6], above 20 µM.
For `C=C(C)[C@@H]1CC[C@]2(C(=O)OCc3nc(C)c(C)nc3C)CC[C@]3(C)[C@H](CC[C@@H]4[C@@]5(C)CC[C@H](OC(=O)CNC(=O)CN)C(C)(C)[C@@H]5CC[C@]43C)[C@@H]12`, the IC50 is 4 µM in assay [1]; 3.19 µM in assay [2]; 7.45 µM in assay [3]; 1.95 µM in assay [4]; 2.4 µM in assay [5]; 2.88 µM in assay [6].
Take `C=C(C)[C@@H]1CC[C@]2(C(=O)OCc3nc(C)c(C)nc3C)CC[C@]3(C)[C@H](CC[C@@H]4[C@@]5(C)CC[C@H](OC(=O)CN)C(C)(C)[C@@H]5CC[C@]43C)[C@@H]12`: the IC50 in assay [1] amounted to 6.77 µM; in assay [2], 3.97 µM; in assay [3], 5.82 µM; in assay [4], 3.62 µM; in assay [5], 4.24 µM; in assay [6] it was 3.87 µM.
